# Measurements of several laboratories.
# Each line is one published result; the experiments were not run side by side.
# Target: LIM domain kinase 2 (LIMK2, Homo sapiens, UniProt P53671)
Compound,effect on,mode,method,tested at,measurement,value
Cc1sc(C(=O)NC2COC2)cc1-n1cc(NC(=O)Nc2c(F)cccc2Cl)cn1,enzyme activity,inhibitor,,10 µM,remaining activity,113%
O=C(N[C@H]1CCCCC/C=C\C2C[C@@]2(C(=O)O)NC(=O)[C@@H]2C[C@@H](Oc3ccncc3)CN2C1=O)OC1CCCC1 (stereo partly drawn),binding,,competition with immobilised ligand,1 µM,remaining binding,93%
CC(C)(C)c1nc(-c2cccc(NS(=O)(=O)c3c(F)cccc3F)c2F)c(-c2ccnc(N)n2)s1,enzyme activity,inhibitor,radiometric,1 µM,remaining activity,87%
O=C(Nc1cnn(-c2csc(C(=O)NC3COC3)c2)c1)Nc1ccccc1Cl,enzyme activity,inhibitor,,5 µM,remaining activity,96.8%
c1cnn2ncc(-c3ccnc(N4CCC45COC5)n3)c2c1,binding,,,1 µM,remaining binding,82%
CC(C)(C)c1nc2c(s1)c1nc(N)ncc1c1ccc(NS(=O)(=O)c3c(F)cccc3F)c(F)c12,enzyme activity,inhibitor,radiometric,1 µM,remaining activity,92%
O=C(NCc1ncc(C(F)(F)F)cc1Cl)c1ccc2c(c1)C1(CCS(=O)(=O)CC1)[C@@H](C1CC1)N2S(=O)(=O)c1ccc(F)cc1,cell-free assay,,competition with immobilised ligand,1 µM,remaining binding,94%
Nc1ncnc2occ(-c3ccc(NC(=O)Nc4cc(C(F)(F)F)ccc4F)cc3)c12,cell-free assay,inhibitor,,20 µM,remaining signal,8.8%
Cc1ccc(C(=O)Nc2ccc(CN3CCN(C)CC3)c(C(F)(F)F)c2)cc1C#Cc1cnc2cccnn12,enzyme activity,inhibitor,,23.5 nM,remaining activity,100%
CN1CC(Oc2cnc(C#N)cc2-c2ccn3nc(NC(=O)C4CC4)cc3c2)C1,enzyme activity,inhibitor,,1 µM,inhibition,5%
COc1cc(Cl)c(C(=O)N[C@@H](CN[C@H]2CC[C@@H](N)CC2)Cc2ccc(C#N)cc2)cc1-c1ccc(CN[C@H](C)c2ccc(C)cc2)o1,enzyme activity,inhibitor,,1 µM,remaining activity,101%
CCOc1cc(-c2nncn2C)ccc1Nc1ncc2cc(C)nc(NCC(C)(C)C)c2n1,cell-free assay,,TR-FRET,1 µM,inhibition,≤ 15%
